Measured values as given in PMC7839861 (Journal for Immunotherapy of Cancer, 2021).

System: MC38 tumors
Assay: Transcriptional
Assay type: in vivo, mouse
Details: 2 mg/kg ip Q3D x3
Procedure, shortened: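 hCD137 C57BL/6J mice bearing sc MC38 tumors (1 x 10^6 cells) were randomized at about 240 mm3. Groups received vehicle, 15 mg/kg test compound or 15 mg/kg enantiomeric non-binding control iv, or 2 mg/kg anti-CD137 agonist antibody ip, Q3D for 3 doses. Tumors were harvested 1 hr after the last dose. RNA (100 ng/tumor) was profiled on the nCounter mouse PanCancer IO 360 panel, and FFPE sections were stained for mouse CD8 with HRP detection.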

B1: anti-CD137 agonist antibody: anti-CD137 agonist antibody, a commercially available urelumab analog (antibody, V domains shown)
VH: QVQLQQWGAGLLKPSETLSLTCAVYGGSFSGYYWSWIRQSPEKGLEWIGEINHGGYVTYNPSLESRVTISVDTSKNQFSLKLSSVTAADTAVYYCARDYGPGNYDWYFDLWGRGTLVTVSS
VL: EIVLTQSPATLSLSPGERATLSCRASQSVSSYLAWYQQKPGQAPRLLIYDASNRATGIPARFSGSGSGTDFTLTISSLEPEDFAVYYCQQRSNWPPALTFGGGTKVEIK
- T cell infiltration of tumors, histological analysis (CD8 IHC): notably increased
